{"data": "Experimental data collected from several papers", "target": "Dual specificity mitogen-activated protein kinase kinase 5 (MAP2K5, Homo sapiens, UniProt Q13163)", "Sequence (Q13163 1-448, as in one of the studies)": "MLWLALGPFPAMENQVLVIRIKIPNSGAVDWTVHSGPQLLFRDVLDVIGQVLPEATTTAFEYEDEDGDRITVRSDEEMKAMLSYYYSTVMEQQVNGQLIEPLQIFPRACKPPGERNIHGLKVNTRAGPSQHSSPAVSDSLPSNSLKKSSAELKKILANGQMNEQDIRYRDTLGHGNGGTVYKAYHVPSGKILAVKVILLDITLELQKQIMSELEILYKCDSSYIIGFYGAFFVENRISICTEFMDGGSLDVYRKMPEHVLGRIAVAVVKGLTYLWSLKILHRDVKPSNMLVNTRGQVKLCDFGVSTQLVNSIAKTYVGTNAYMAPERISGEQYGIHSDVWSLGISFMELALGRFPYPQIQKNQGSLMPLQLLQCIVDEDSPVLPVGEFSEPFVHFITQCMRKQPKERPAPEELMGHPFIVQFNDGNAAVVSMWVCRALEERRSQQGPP", "note": "Each line is one published result; the experiments were not run side by side."}
{"SMILES": "CN(CCCC(F)(F)F)c1nccc(-c2cnn3ncccc23)n1", "read-out": "binding", "tested at": "1 µM", "remaining binding": "100%"}
{"SMILES": "O=C(c1ccc(Nc2ncc(Cl)c(-c3cc4ccccc4s3)n2)cc1)N1CCC(N2CCCC2)CC1", "read-out": "binding", "technique": "competition with immobilised ligand", "tested at": "1 µM", "remaining binding": "2.9%"}
{"SMILES": "CC(=O)C1=C(C)N(c2cccc(C(F)(F)F)c2)C(=O)N[C@@H]1c1ccc(C#N)nc1", "read-out": "cell-free assay", "technique": "competition with immobilised ligand", "tested at": "1 µM", "remaining binding": "100%"}
{"SMILES": "CCN1CCN(Cc2ccc(C(=O)Nc3ccc(C)c(Oc4ccc5c(c4)CC(=O)N5)c3)cc2C(F)(F)F)CC1", "read-out": "binding", "technique": "competition with immobilised ligand", "tested at": "1 µM", "remaining binding": "100%"}
{"SMILES": "O=C(NCCCN1CCOCC1)c1ccc(Nc2ncc(Cl)c(-c3ccc(Cl)s3)n2)cc1", "read-out": "binding", "technique": "competition with immobilised ligand", "tested at": "1 µM", "remaining binding": "6.9%"}
{"SMILES": "N[C@H]1CCN(c2nccc(-c3cnn4ncccc34)n2)C1", "read-out": "binding", "tested at": "1 µM", "remaining binding": "69%"}
{"SMILES": "Nc1ncc2c(n1)-c1c([nH]c3ccc(C#CC4CC4)cc13)CCCC2", "read-out": "binding", "technique": "competition with immobilised ligand", "tested at": "1 µM", "remaining binding": "21%"}
{"SMILES": "CCCCN(CCCC)C(=O)CN1C[C@H](c2cc(OC)c3c(c2)OCO3)[C@@H](C(=O)O)[C@@H]1CC(C)(C)CCC", "read-out": "cell-free assay", "technique": "competition with immobilised ligand", "tested at": "1 µM", "remaining binding": "100%"}
{"SMILES": "O=C(NCCCN1CCOCC1)c1ccc(Nc2nccc(-c3cc4ccccc4s3)n2)cc1", "read-out": "binding", "technique": "competition with immobilised ligand", "tested at": "1 µM", "remaining binding": "36%"}
{"SMILES": "CNC(=O)[C@@H]1CC[C@@H](n2c(-c3ccc4cnccc4c3)nc3ccc(C(=O)NCc4cccc(C(N)=O)c4)cc32)C1", "read-out": "binding", "technique": "competition with immobilised ligand", "tested at": "1 µM", "remaining binding": "53%"}
{"SMILES": "COc1ccc2c(O[C@@H]3C[C@H]4C(=O)N[C@]5(C(=O)O)CC5/C=C\\CCCCC[C@H](NC(=O)OC5CCCC5)C(=O)N4C3)cc(-c3csc(NC(=O)C(C)C)n3)nc2c1C (stereo partly shown)", "read-out": "cell-free assay", "technique": "competition with immobilised ligand", "tested at": "1 µM", "remaining binding": "71%"}
{"SMILES": "CN(c1nccc(-c2cnn3ncccc23)n1)C1CC1", "read-out": "binding", "tested at": "1 µM", "remaining binding": "100%"}
{"SMILES": "C[C@@H]1CN(c2cc(-c3nn(C)c4ccc(OC5(C)CC5)cc34)ncn2)C[C@H](C)O1", "read-out": "cell-free assay", "technique": "competition with immobilised ligand", "tested at": "1 µM", "remaining binding": "93%"}
{"SMILES": "Cc1cnn2ncc(-c3ccnc(N(C)C)n3)c2c1", "read-out": "binding", "tested at": "1 µM", "remaining binding": "78%"}
{"SMILES": "NS(=O)(=O)c1cc(NC(=O)Cc2ccccc2)ccc1Oc1cccc(Cl)c1", "read-out": "cell-free assay", "technique": "competition with immobilised ligand", "tested at": "1 µM", "remaining binding": "88%"}
{"SMILES": "FC(F)(F)Oc1cccc(-c2cnc3ccc(-c4ccncc4)nn23)c1", "read-out": "cell-free assay", "technique": "competition with immobilised ligand", "tested at": "5 µM", "remaining binding": "35%"}
{"SMILES": "C[C@@H]1CCN(c2nccc(-c3cnn4ncccc34)n2)C1", "read-out": "binding", "tested at": "1 µM", "remaining binding": "71%"}
{"SMILES": "CS(=O)(=O)N1CCCC(NC(=O)[C@H](CCC2CCCCC2)NC(=O)c2ccc(CNc3ncnc4c3nnn4-c3ccccc3)cc2)C1 (stereo partly shown)", "read-out": "cell-free assay", "technique": "competition with immobilised ligand", "tested at": "0.1 µM", "remaining binding": "100%"}
{"SMILES": "c1cncc(-c2cccc(Nc3nccc(NC4CCCCC4)n3)c2)c1", "read-out": "binding", "technique": "competition with immobilised ligand", "tested at": "10 µM", "remaining binding": "23%"}
{"SMILES": "O=C(NCC1CCOCC1)c1n[nH]cc1NC(=O)c1c(F)cccc1F", "read-out": "binding", "technique": "competition with immobilised ligand", "tested at": "1 µM", "remaining binding": "68%"}
{"SMILES": "F[C@@H]1CCN(c2nccc(-c3cnn4ncccc34)n2)C1", "read-out": "binding", "tested at": "1 µM", "remaining binding": "100%"}
{"SMILES": "C=CC(=O)N1CCC(C(=O)NCC(=O)N2CCN(c3nc(-c4cnc(N)nc4C(F)F)nc(N4CCOCC4)n3)CC2)CC1", "read-out": "binding", "technique": "competition with immobilised ligand", "tested at": "1 µM", "remaining binding": "77%"}
